Experimental data taken from BindingDB's records for doi:10.1021/jm0300274 (The University of Georgia, 2003).

Tested on: HIV-1 (antiviral activity in human PBM cells)
Test: Anti-HIV-1 activity determined in human peripheral blood mononuclear PBM cells, expressed as EC50
Summary of the method: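 PHA-stimulated (2-3 days) human PBM cells from healthy seronegative donors were infected with HIV-1 LAI for 1 h in bulk, then placed into 10-fold serial compound dilutions. Medium contained IL-2 and DEAE-dextran. After 5 days at 37 °C, supernatant virus was pelleted and RT activity measured. EC50 was taken from the concentration-response curve by the median effect method.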

EC50 | SMILES
> 100 µM | Nc1nc2c(ncn2[C@H]2CC(F)(F)[C@H](CO)O2)c(=O)[nH]1
> 100 µM | O=c1ccn([C@@H]2CC(F)(F)[C@H](CO)O2)c(=O)[nH]1
11.5 µM | Nc1ccn([C@@H]2CC(F)(F)[C@H](CO)O2)c(=O)n1
> 100 µM | Cc1cn([C@@H]2CC(F)(F)[C@H](CO)O2)c(=O)[nH]c1=O
> 100 µM | O=c1[nH]cnc2c1ncn2[C@@H]1CC(F)(F)[C@H](CO)O1
> 100 µM | O=c1ccn([C@H]2CC(F)(F)[C@H](CO)O2)c(=O)[nH]1
> 100 µM | Cc1cn([C@H]2CC(F)(F)[C@H](CO)O2)c(=O)[nH]c1=O
8.8 µM | Nc1nc(=O)n([C@@H]2CC(F)(F)[C@H](CO)O2)cc1F
> 100 µM | Nc1nc2c(ncn2[C@@H]2CC(F)(F)[C@H](CO)O2)c(=O)[nH]1
> 100 µM | Nc1ncnc2c1ncn2[C@H]1CC(F)(F)[C@H](CO)O1
> 100 µM | Nc1ccn([C@H]2CC(F)(F)[C@H](CO)O2)c(=O)n1
> 100 µM | O=c1[nH]cnc2c1ncn2[C@H]1CC(F)(F)[C@H](CO)O1
> 100 µM | Nc1ncnc2c1ncn2[C@@H]1CC(F)(F)[C@H](CO)O1
> 100 µM | Nc1nc(=O)n([C@H]2CC(F)(F)[C@H](CO)O2)cc1F
> 100 µM | Cc1cn([C@H]2C=C(F)[C@H](CO)O2)c(=O)[nH]c1=O
38.5 µM | Nc1nc2c(ncn2[C@@H]2C=C(F)[C@H](CO)O2)c(=O)[nH]1
> 100 µM | O=c1[nH]cnc2c1ncn2[C@H]1C=C(F)[C@@H](CO)O1
> 100 µM | Nc1ncnc2c1ncn2[C@@H]1C=C(F)[C@H](CO)O1
> 100 µM | Nc1ncnc2c1ncn2[C@H]1C=C(F)[C@H](CO)O1
> 100 µM | Cc1cn([C@@H]2C=C(F)[C@H](CO)O2)c(=O)[nH]c1=O
> 100 µM | Nc1nc2c(ncn2[C@H]2C=C(F)[C@H](CO)O2)c(=O)[nH]1
